# Bioassay records deposited in PubChem BioAssay by Johns Hopkins Ion Channel Center.
# Shown are actives, neighbours in structure and some others; about 3.1% of the full set was active somewhere.
# hERG protect – shields human hERG channel from block by proarrhythmic agents; activation (rescue from dofetilide block), less the hit threshold, % at 10 µM; CHO-hERG, FluxOR thallium flux, dofetilide IC70 present; 0.51% of 310,000 active;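 active = activation above the mean of controls blocked by dofetilide plus 5 SD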;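 also: thallium influx through hERG after potassium depolarization seen as dye fluorescence rise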
# KCNK9 inh – inhibitors of human KCNK9 two-pore domain potassium channel; B-score at 10 µM; HEK293 KCNK9, FluxOR thallium flux fluorescence; hits give low values; Q9NPC2; 1.2% of 310,000 active;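 active = ratio B-score over 3 SD below the library mean, with starting fluorescence within 5 SD of its mean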;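 also: negative B-score means less thallium flux so channel inhibition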
# Target sequence (Q9NPC2 whole entry, looked up, the tested form may be a part): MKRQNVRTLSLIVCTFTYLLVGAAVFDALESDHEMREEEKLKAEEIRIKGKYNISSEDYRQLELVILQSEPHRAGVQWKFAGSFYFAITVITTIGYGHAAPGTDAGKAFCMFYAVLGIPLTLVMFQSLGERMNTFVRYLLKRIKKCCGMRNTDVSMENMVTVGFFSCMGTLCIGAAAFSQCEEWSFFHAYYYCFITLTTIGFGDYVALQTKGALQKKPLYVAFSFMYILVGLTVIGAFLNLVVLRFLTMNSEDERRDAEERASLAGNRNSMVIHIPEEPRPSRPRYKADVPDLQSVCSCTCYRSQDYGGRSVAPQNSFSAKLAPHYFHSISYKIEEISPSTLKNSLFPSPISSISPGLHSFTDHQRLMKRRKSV
# KCNK3 block – human KCNK3 channel inhibition, primary screen | B-score at 10 µM | CHO-KCNK3 thallium flux, FluxOR fluorescence; hits give low values | 0.84% of 340,000 active | O14649;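 active = B-score under library mean minus 4 SD, starting fluorescence ratio at most library mean plus 5 SD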;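 also: more negative B-score means stronger inhibition of thallium flux through KCNK3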
# KCNQ1 act – potentiators or activators of human KCNQ1 potassium channel. P51787. CHO-K1 KCNQ1, thallium flux FluxOR fluorescence; hits give high values. B-score at 10 µM. 0.35% of 310,000 active. AID 2648;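 active = fluorescence ratio B-score, a plate-corrected score, at least three library SD, with initial intensity B-score within 5 SD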
#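 System: Stable KCNQ1 CHO-K1 line | Incubation: 90 min dye loading and 20 min compound exposure, both at room temperature | Measure: Ratio B score | Medium: Assay buffer for compound exposure, DMSO matched across wells | Compound dosing: Single-concentration screen | Probe or stimulus: K+/Tl+ depolarizing stimulus | Measured by: Kinetic FluxOR fluorescence, 10 s baseline plus 110 s post-stimulus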
# KCNQ1 block – blocks the human KCNQ1 potassium channel; P51787; CHO-K1 KCNQ1, FluxOR thallium flux fluorescence; hits give high values; B-score at 10 µM; 1.3% of 310,000 active;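 active = compounds whose thallium flux B-score, printed positive for inhibition, exceeds three library SD while starting fluorescence stays within three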;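 also: channel opened by potassium depolarization with thallium stimulus after 20 min compound exposure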
# KCNK3 inh conf – confirmation of human KCNK3 two-pore domain potassium channel inhibitors | ratio percent of control, % at 10 µM | CHO-KCNK3 thallium flux, FluxOR fluorescence; 0% buffer, 100% carvedilol maximal block | 99% of 2,400 active | AID 651638 | shares compounds with KCNK3 block;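 active = ratio percent of control, averaged over triplicates, above buffer control mean plus 5 SD, cut at about 64% in these data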;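 also: ratio is the fluorescence rise from min to max over baseline after thallium stimulus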
# KCNK3 uninduced – counter-screen for KCNK3 inhibitors: effect in non-induced cells. shares compounds with KCNK3 block. thallium flux ratio (lower = more inhibition) at 10 µM. non-induced KCNK3 parental cells, FluxOR thallium flux; hits give low values. 40% of 2,400 active;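 active = thallium flux ratio, averaged over three wells, more than 5 SD below the buffer control mean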;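 also: host cells are CHO cells without KCNK3 induction; ratio is peak minus trough fluorescence over baseline then normalized to buffer controls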
# Starred values were filed as active, the others as inactive; i = inactive; · = no result shown.
SMILES,hERG protect,KCNK9 inh,KCNK3 block,KCNQ1 act,KCNQ1 block,KCNK3 inh conf,KCNK3 uninduced
c1ccc(CN2CCN(c3nc(NCc4ccco4)c4ccccc4n3)CC2)cc1,-38,i,-11*,i,i,141*,0.1*
COC(=O)CCC(=O)N1CCCC(C(=O)c2ccc(Cl)cc2C)C1 (centres undefined),-3,i,i,i,i,·,·
NC(=O)CN(N=Nc1cccc([N+](=O)[O-])c1)c1cccc([N+](=O)[O-])c1,-7,i,i,i,i,·,·
Cc1cccc(Nc2cc(C)c3c(O)cccc3n2)c1C,-28,i,-9.7*,i,i,111*,i
CC(=O)C1=NN(c2ccc(Cl)cc2)C(c2ccc3c(c2)OCO3)N(C(C)=O)N1C (centres undefined),-7,i,-8.8*,i,i,95*,0.15*
COCn1c(COc2ccc3ccccc3c2)nc2ccccc21,-8,i,-8.8*,i,i,95*,i
O=C(COn1nnc2ccc(S(=O)(=O)N3CCOCC3)cc21)Nc1c(F)c(F)c(F)c(F)c1F,-11,-7.4*,-8.8*,i,i,87*,i
CCC(C)NC(=O)CSc1nc2cc(S(=O)(=O)N3CCOCC3)ccc2n1CC (centres undefined),-17,i,i,i,i,·,·
Cc1ccccc1-n1c(SCC(=O)N/N=C/c2sccc2C)nc2ccccc2c1=O,-8,i,i,i,i,·,·
CCN(CC)CCNC(=O)c1ccc(NC(=O)c2cn(-c3ccc(F)cc3)nc2-c2cccc(OC)c2)cc1,-17,i,-9*,i,11*,111*,0.15*
COc1ccc(OC)c(-c2csc(NC(=O)Cc3ccccc3F)n2)c1,-7,-6.7*,i,i,i,98*,i
Cc1ccccc1NC(=O)c1nc(S(C)(=O)=O)ncc1Cl,-20,i,i,i,i,·,·
O=C(CN1CCN(S(=O)(=O)c2ccccc2)CC1)Nc1ccc2c(c1)CCC2,-11,i,i,i,i,·,·
CCCCC(=O)Oc1c(S(=O)(=O)c2ccccc2)c(C)nn1C(C)(C)C,-4,i,-10*,i,i,118*,i
Cc1ccc(C2=NN(CC(=O)O)C(=O)CC2)cc1,-5,i,i,i,i,·,·
COc1ccc(C(=O)Nc2ccc(-c3nnn(CC(=O)NCc4ccco4)n3)cc2)cc1,-9,i,i,i,i,·,·
COc1ccc(Cl)cc1C(=O)NCCCSc1ccccc1,-7,i,-9.2*,i,i,112*,0.16*
Cc1ccc(S(=O)(=O)NC(CC(=O)O)c2cccs2)cc1 (centres undefined),-5,i,i,i,i,·,·
O=C(/C=C\c1ccc2c(c1)OCO2)Nc1c2c(nn1-c1ccc(Cl)cc1)CSC2,-10,-7*,-8.9*,i,i,65*,i
COCCN(CCOC)c1nc(-c2ccc(C)cc2)nc2ccccc12,-14,i,-12*,i,i,86*,0.13*
COC(=O)C(Cc1csc2ccc(Cl)cc12)NC(=O)c1ccc(Cl)cc1 (centres undefined),4,i,-10*,i,i,140*,0.14*
CC(C)Nc1cc(C(C)(C)C)nc2c(-c3ccccc3)cnn12,-13,i,-10*,i,i,82*,0.14*
CC1=C(C(=O)Nc2cccc(C(=O)NCc3ccc(F)cc3)c2)SCCO1,-9,i,-9*,i,i,84*,i
CCc1ccc(NC(=O)CN(c2ccc3c(c2)OCO3)S(=O)(=O)c2c(C)noc2C)cc1,-2,i,i,i,i,·,·
CCOC(=O)C1CCN(C(=O)Cn2ncc3c([nH]c4ccccc43)c2=O)CC1,-8,i,i,i,i,·,·
SMILES,hERG protect,KCNK9 inh,KCNK3 block,KCNQ1 act,KCNQ1 block,KCNK3 inh conf,KCNK3 uninduced
O=C(Nc1ccccc1NC(=O)c1csnn1)c1csnn1,-3,i,i,i,i,·,·
Cc1c(C)c2cc(Cl)c(OCC(=O)NC3CC(C)(C)NC(C)(C)C3)cc2oc1=O,-2,i,i,i,i,·,·
COc1ccc(C(NCC(=O)NC(C)c2ccc(Cl)cc2)c2ccccc2)cc1 (centres undefined),-1,i,-9.5*,i,i,126*,0.12*
CC1(C)CC(=O)C2=C(C1)c1c(ccc3ccccc13)NC2c1ccc(Br)o1 (centres undefined),-12,i,-10*,i,i,113*,i
CC1=C(C(=O)Nc2cccc(C(=O)NC(C)C)c2)SCCO1,-4,i,i,i,i,·,·
Cc1ccc(S(=O)(=O)N(C)C)cc1NC(=O)CSc1nc2ccccc2c(=O)n1CC1CCCO1 (centres undefined),-14,i,i,i,i,·,·
Cc1nc(C)n(CC(=O)N2CCCC(C(=O)c3cccc4ccccc34)C2)n1 (centres undefined),-10,i,i,i,i,·,·
CCSc1nc2ccccc2c(=O)n1CCc1ccc(OC)c(OC)c1,-13,i,-9.4*,i,i,98*,i
Cc1ccc2nc(-c3ccc(NC(=S)NC4CC(C)(C)NC(C)(C)C4)cc3)sc2c1,-32,i,-15*,i,8*,125*,0.15*
Cc1ccc(C(=O)Nc2sc3c(c2C(=O)NCc2ccco2)CCCC3)cc1,-10,i,i,i,i,·,·
O=C(COC(=O)Cc1c(Cl)cccc1Cl)Nc1ccc(OC(F)(F)F)cc1,-9,i,i,i,i,·,·
Cn1c(=O)c2c(nc(/C=C/c3cccc(Cl)c3)n2C)n(C)c1=O,-7,i,·,i,i,·,·
NC(=O)c1nsc(C(=O)N(CC(=O)NCc2ccccc2)c2ccc(F)cc2)c1N,0,i,i,i,i,·,·
COCc1cc(C)nc(SCc2ccc(Cl)cc2)c1C#N,-6,i,-11*,i,i,96*,0.15*
CC(C)c1ccc(-c2noc(C3CCCN(C(=O)c4ccc(F)cc4F)C3)n2)cc1 (centres undefined),-11,i,-9.8*,i,i,134*,0.14*
Cc1nc(N2CCN(C(=O)c3cccs3)CC2)c2c3c(sc2n1)CCCC3,-11,i,-10*,i,i,92*,i
Cn1c(-c2c(N)n(CCCc3ccccc3)c3nc4ccccc4nc23)nc2ccccc21,-19,i,-9.2*,i,i,126*,0.15*
O=C1CCC(C(=O)N2CCCC(C(=O)c3ccc4ccccc4c3)C2)=NN1 (centres undefined),-5,i,i,i,i,·,·
OC[C@@H]1[C@@H](c2ccc(F)cc2)C(c2cccc(Cl)c2)=NN1c1ccccc1,·,·,i,·,·,·,·
CCOc1ccc(C(=O)CCC(=O)NCC(=O)Nc2c(C)cccc2C)cc1,·,·,i,·,·,·,·
CN(C)S(=O)(=O)Oc1ccsc1C(=O)Nc1cccc(Cl)c1Cl,-6,i,-9.1*,i,i,88*,i
